From ChEMBL document CHEMBL3352109, “Synthesis and antifungal activity of substituted salicylaldehyde hydrazones, hydrazides and sulfohydrazides” (Bioorg Med Chem, 2014)
In brackets after ≈: the same amount, converted by molar mass. Activity calls are given as the source filed them. No cut-off for these calls is given here.

Experiments:
Candida albicans [1] = experiment: Antifungal activity against Candida albicans ATCC 10231 by NCCLS method; assay type: functional
In short: (§1)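 Broth dilution per NCCLS yeast reference method, in HEPES-buffered RPMI with 1% DMSO. MIC80 is the lowest concentration giving more than 80% growth inhibition versus positive (no-drug) controls. Read by visual scoring, not absorbance. Highest level tested 125 µg/mL.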

Nakaseomyces glabratus [2] = experiment: Antifungal activity against Candida glabrata ATCC 48435 by NCCLS method; assay type: functional; in short: as §1
Vero [3] = experiment: Cytotoxicity against african green monkey Vero cells assessed as reduction in cell viability at 100 times MIC80 after 24 hrs by CellTiter 96 non-radioactive cell proliferation assay; assay type: cell-based; conditions: chlorocebus sabaeus
In short: (§2)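 Cells exposed for 24 h at 37 °C, 5% CO2, to compound diluted in medium at the antifungal MIC and at 5, 10 and 100× MIC. Tetrazolium dye added for 1–4 h, then stop solution for 1 h at room temperature. Formazan read at 570 nm. Viability is the drug-well/no-drug (1% DMSO) control absorbance ratio, with control set to 100%. 0.1% saponin served as the death control. Triplicates, mean ± SD.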

HepG2 = experiment: Cytotoxicity against human HepG2 cells assessed as reduction in cell viability at 100 times MIC80 after 24 hrs by CellTiter 96 non-radioactive cell proliferation assay; assay type: cell-based; conditions: hepg2, 24 h; in short: as §2
Candida albicans [4] = experiment: Antifungal activity against Candida albicans ATCC 10231 at 125 ug/ml by NCCLS method; assay type: functional, organism-based
Nakaseomyces glabratus [5] = experiment: Antifungal activity against Candida glabrata ATCC 48435 at 125 ug/ml by NCCLS method; assay type: functional, organism-based
Vero [6] = experiment: Cytotoxicity against african green monkey Vero cells assessed as reduction in cell viability at MIC80 after 24 hrs by CellTiter 96 non-radioactive cell proliferation assay relative to control; assay type: cell-based; conditions: chlorocebus sabaeus; in short: as §2
[7] = test system: Vero (Chlorocebus sabaeus); experiment: Cytotoxicity against African green monkey Vero cells assessed as reduction in cell viability at MIC80 after 24 hrs by CellTiter 96 non-radioactive cell proliferation assay

Row | MIC80 (Nakaseomyces glabratus [2]) | Compound | Activity (Candida albicans [4]) | Activity (Nakaseomyces glabratus [5]) | other results
1 | 0.5 µg/mL (≈ 1.75 µM) | O=C(N/N=C/c1ccccc1O)c1ccc([N+](=O)[O-])cc1 | – | – | MIC80 (Candida albicans [1]): 0.5 µg/mL (≈ 1.75 µM); Activity (Vero [3]): Non-toxic; Activity (HepG2): Non-toxic
2 | 4 µg/mL (≈ 29.4 µM) | N/N=C/c1ccccc1O | – | – | MIC80 (Candida albicans [1]): 16 µg/mL (≈ 118 µM); Activity (Vero [3]): Non-toxic; Activity (HepG2): Non-toxic
3 | 0.125 µg/mL (≈ 0.418 µM) | Cc1ccc(O)c(/C=N/NC(=O)c2ccc([N+](=O)[O-])cc2)c1 | – | – | MIC80 (Candida albicans [1]): 0.5 µg/mL (≈ 1.67 µM); Activity (Vero [6]): 20%; Activity [7]: 20%
4 | 0.5 µg/mL (≈ 1.82 µM) | O=C(N/N=C/c1cc(Cl)ccc1O)c1ccccc1 | – | – | MIC80 (Candida albicans [1]): 0.5 µg/mL (≈ 1.82 µM); Activity (Vero [3]): Non-toxic; Activity (HepG2): Non-toxic
5 | 4 µg/mL (≈ 13.2 µM) | O=[N+]([O-])c1cc(/C=N/Nc2ccccc2)c(O)c([N+](=O)[O-])c1 | – | – | MIC80 (Candida albicans [1]): 2 µg/mL (≈ 6.62 µM); Activity (Vero [3]): Non-toxic; Activity (HepG2): Non-toxic
6 | – | O=[N+]([O-])c1ccc(S(=O)(=O)N/N=C/c2cc(Br)ccc2O)cc1 | inactive | inactive | –
7 | – | Cc1ccc(S(=O)(=O)N/N=C/c2cc(Br)ccc2O)cc1 | inactive | inactive | –
8 | – | O=S(=O)(N/N=C/c1cc(Cl)ccc1O)c1ccc2ccccc2c1 | inactive | inactive | –
9 | – | Cc1ccc(S(=O)(=O)N/N=C/c2cc([N+](=O)[O-])ccc2O)cc1 | inactive | inactive | –
10 | – | O=S(=O)(N/N=C/c1cc(Cl)ccc1O)c1ccccc1 | inactive | inactive | –
11 | – | COc1ccc(S(=O)(=O)N/N=C/c2cc(C)ccc2O)cc1 | inactive | inactive | –
12 | – | O=S(=O)(N/N=C/c1cc(Cl)ccc1O)c1ccc(Br)cc1 | inactive | inactive | –
13 | – | O=[N+]([O-])c1ccc(O)c(/C=N/NS(=O)(=O)c2ccccc2)c1 | inactive | inactive | –
14 | – | Cc1ccc(O)c(/C=N/NS(=O)(=O)c2ccc3ccccc3c2)c1 | inactive | inactive | –
15 | – | COc1ccc(O)c(/C=N/NS(=O)(=O)c2ccccc2)c1 | inactive | inactive | –
16 | 1 µg/mL (≈ 3.93 µM) | Cc1ccc(O)c(/C=N/NC(=O)c2ccccc2)c1 | – | – | MIC80 (Candida albicans [1]): 1 µg/mL (≈ 3.93 µM); Activity (Vero [6]): 20%; Activity [7]: 20%
17 | – | COc1ccc(S(=O)(=O)N/N=C/c2cc(Cl)ccc2O)cc1 | inactive | inactive | –
18 | – | COc1ccc(O)c(/C=N/NS(=O)(=O)c2ccc(Br)cc2)c1 | inactive | inactive | –
19 | – | O=S(=O)(N/N=C/c1cc(Br)ccc1O)c1ccc(Br)cc1 | inactive | inactive | –
20 | – | Cc1ccc(S(=O)(=O)N/N=C/c2cc(Cl)ccc2O)cc1 | inactive | inactive | –

Row | Compound | MIC80 (Nakaseomyces glabratus [2]) | Activity (Candida albicans [4]) | Activity (Nakaseomyces glabratus [5]) | other results
21 | O=S(=O)(N/N=C/c1ccccc1O)c1ccccc1 | 125 µg/mL (≈ 452 µM) | inactive | inactive | –
22 | Cc1ccc(S(=O)(=O)N/N=C/c2ccccc2O)cc1 | inactive | inactive | inactive | –
